According to ChEMBL document CHEMBL1154317, “Discovery of a potent, metabolically stabilized resorcylic lactone as an anti-inflammatory lead” (Bioorg Med Chem Lett, 2009):
pIC50: −log10 of the molar value. Activity calls are given as the source filed them. No cut-off for these calls is given here.

Key:
[1] = Antiinflammatory activity in human B164 cells assessed as inhibition of LPS-induced Actin production by PLAP reporter assay; assay type: functional, cell-based
How it was run: (§1)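 Stably transfected PLAP reporter lines (TNFα-promoter/5'-UTR-PLAP in THP-1-33; β-actin-promoter-PLAP in B164), kept in RPMI1640 with 10% heat-inactivated endotoxin-free FBS and G418 1 mg/mL. Seeded at 1.0×10^4 cells/well, preincubated with compound 30 min, then stimulated with LPS 100 ng/ml (E. coli 0127:B08 or 011:B4). After 24-48 h, supernatant alkaline phosphatase activity read; IC50 reported.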

[2] = Clearance in BALB/c mouse at 3 mg/kg, iv; assay type: ADME, organism-based; parameters: dose 3 mg/kg, route intravenous; conditions: in vivo
How it was run: (§2)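 Single intravenous dose given to BALB/c mice. Parent drug levels were measured in plasma over time after dosing. CL, VDss, t1/2 and AUC were derived from these plasma levels. AUC is reported normalised to dose, […].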

[3] = Volume of distribution at steady state in BALB/c mouse at 3 mg/kg, iv; assay type: ADME, organism-based; parameters: dose 3 mg/kg, route intravenous; conditions: in vivo, read-out: Vdss; how it was run: as §2
THP-1 = assay: Antiinflammatory activity in human THP1 cells assessed as inhibition of LPS-induced TNFalpha production by PLAP reporter assay; assay type: functional, cell-based; how it was run: as §1
[4] = Half life in BALB/c mouse at 3 mg/kg, iv; assay type: ADME, organism-based; parameters: route intravenous, dose 3 mg/kg; conditions: in vivo; how it was run: as §2
[5] = Metabolic stability in mouse plasma after 2 hrs; assay type: ADME, cell-free; conditions: read-out: Stability
How it was run: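 Compound at 50 μg/ml or 50 μM in freshly prepared heparinized mouse blood, incubated at 37 °C for 0, 30 and 120 min. Each sample extracted with MeOH containing 0.2% perchloric acid. Analyzed by reverse-phase HPLC, 30% acetonitrile in KH2PO4 buffer pH 3.5. Parent peak area at each time expressed as % of the 0 min area.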

Mus musculus [6] = assay: Normalised AUC in BALB/c mouse at 3 mg/kg, iv; assay type: ADME, organism-based; parameters: dose 3 mg/kg, route intravenous; conditions: in vivo; how it was run: as §2
U-937 [7] = assay: Antiinflammatory activity in human U937 cells assessed as inhibition of LPS-induced TNFalpha production by ELISA; assay type: functional, cell-based
U-937 [8] = assay: Antiinflammatory activity in human U937 cells assessed as inhibition of LPS-induced Actin production by ELISA; assay type: functional, cell-based
Mus musculus [9] = organism: Mus musculus; assay: Antiinflammatory activity in mouse assessed as inhibition of LPS-induced IL6 production; assay type: functional, organism-based
How it was run: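 Mice given compound together with LPS by tail-vein injection in 10% cyclodextrin. Blood collected 3 h later and plasma IL-6 measured by ELISA. Mean with SEM, n = 6-8. Compared against the LPS-treated control group by Dunnett's post hoc test, P<0.05.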

Row | pIC50 [1] | pIC50 (THP-1) | SMILES | other results
1 | < 5.00 | < 5.00 | COc1cc(O)c2c(c1)/C=C/C[C@H](O)[C@H](O)/C=C\[C@@H](Cc1ccccc1)[C@H](C)OC2=O | 
2 | < 5.00 | 6.59 | COc1cc(O)c2c(c1)/C=C/C[C@H](O)[C@H](O)/C=C\[C@@H](C)CNC2=O | 
3 | < 5.00 | 6.69 | COc1cc(O)c2c(c1)/C=C/C[C@H](O)[C@H](O)/C=C\[C@@H](C)COC2=O | 
4 | < 5.00 | < 5.00 | COc1cc(O)c2c(c1)/C=C/C[C@H](O)[C@H](O)/C=C\[C@H](C)[C@@H](C)OC2=O | 
5 | < 5.00 | < 5.00 | COc1cc(O)c2c(c1)/C=C/C[C@H](O)[C@H](O)C(=O)C1CC1OC2=O (stereo not given in full) | 
6 | 5.36 | 5.43 | COc1cc(O)c2c(c1)/C=C/C[C@H](O)[C@H](O)C(=O)/C=C\C[C@H](c1ccccc1)OC2=O | 
7 |  |  | CC[C@@H]1/C=C\[C@@H](O)[C@@H](O)C/C=C/c2cc(OC)cc(O)c2C(=O)O[C@H]1C | inhibition (U-937 [7]): inactive; inhibition (U-937 [8]): inactive
8 | < 5.00 | < 5.00 | COc1cc(O)c2c(c1)/C=C/C[C@H](O)[C@H](O)/C=C\C(C)(C)COC2=O | 
9 | < 5.00 | 6.05 | COc1ccc(CO[C@@H]2/C=C\C(=O)[C@@H](O)[C@@H](O)C/C=C/c3cc(OC)cc(O)c3C(=O)O[C@H]2C)cc1 | 
10 | < 4.52 | 5.40 | COc1cc(O)c2c(c1)/C=C/C[C@H](O)[C@H](O)C(=O)/C=C\[C@H]1CCC[C@H]1OC2=O | remaining at 2 h [5]: 34%
11 | 5.61 | 7.23 | CC[C@H]1C/C=C\C(=O)[C@@H](O)[C@@H](O)C/C=C/c2cc(OC)cc(O)c2C(=O)O1 | 
12 | < 5.00 | 6.87 | COc1cc(O)c2c(c1)/C=C/C[C@H](O)[C@H](O)C(=O)/C=C\[C@@H](C)[C@H](C)OC2=O | clearance [2]: 5.51 L/h/kg; Vd [3]: 1.69 L/kg; half-life [4]: 3.44 h; remaining at 2 h [5]: > 80%; AUC/dose (Mus musculus [6]): 181 ng·h/mL/(mg/kg); inhibition (Mus musculus [9]): Active
13 | 5.07 | 5.28 | CC[C@@H]1C/C=C\C(=O)[C@@H](O)[C@@H](O)C/C=C/c2cc(OC)cc(O)c2C(=O)O1 | 
14 | < 5.00 | 5.05 | COc1cc(O)c2c(c1)/C=C/C[C@H](O)[C@H](O)/C=C\[C@@H](CC(F)(F)F)[C@H](C)OC2=O | 
15 | 5.12 | 6.62 | COc1cc(O)c2c(c1)/C=C/C[C@H](O)[C@H](O)C(=O)/C=C\[C@H](OC)[C@H](C)OC2=O | remaining at 2 h [5]: 25%
16 | 5.55 | 7.16 | COc1cc(O)c2c(c1)/C=C/C[C@H](O)[C@H](O)C(=O)/C=C\CCOC2=O | 
17 | < 5.00 | 5.94 | COc1cc(O)c2c(c1)/C=C/C[C@H](O)[C@H](O)/C=C\[C@H](C)[C@H](C)OC2=O | 
18 | < 5.00 | 6.70 | COc1cc(O)c2c(c1)/C=C/C[C@H](O)[C@H](O)/C=C(\F)[C@@H](C)[C@H](C)NC2=O | 
19 | 5.52 | 6.18 | COc1cc(O)c2c(c1)/C=C/C[C@H](O)[C@H](O)C(=O)/C=C\[C@@H]1CCC[C@@H]1OC2=O | remaining at 2 h [5]: 77%

Row | SMILES | pIC50 [1] | pIC50 (THP-1) | other results
20 | COc1cc(O)c2c(c1)/C=C/C[C@H](O)[C@H](O)C(=O)/C=C\C[C@H](C)OC2=O | 5.62 | 7.96 | clearance [2]: 42.6 L/h/kg; Vd [3]: 3.3 L/kg; half-life [4]: 0.05 h; remaining at 2 h [5]: 2%; AUC/dose (Mus musculus [6]): 23.8 ng·h/mL/(mg/kg)
21 | COc1cc(O)c2c(c1)/C=C/C[C@@H](O)[C@@H](O)C(=O)/C=C\C[C@@H](C)OC2=O | 5.30 | 5.58 | 
22 | COc1cc(O)c2c(c1)/C=C/C[C@H](O)[C@H](O)C(=O)/C=C\C[C@H](C(F)(F)F)OC2=O | 5.88 | 7.51 | 
23 | COc1cc(O)c2c(c1)/C=C/C[C@H](O)[C@H](O)C(=O)/C=C\C[C@@H](C)OC2=O | 5.15 | 5.98 | 
